# Experimental data reported in PMC4714695 (Cancer Science, 2015).
# “Also recorded” adds a separate entry of the source.
# What was measured:
# [1] = tested on: Japanese patients with acute myeloid leukemia; assay: Phase I 3 + 3 dose escalation: dose-limiting toxicities and MTD; assay type: in vivo, human
# In short: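 Open-label 3 + 3 escalation at 350, 400 and 450 mg (highest planned level), by 2-h IV infusion on days 1 and 15 of 28-day cycles; patients hospitalized in cycle 1. DLT: treatment-related CTCAE grade ≥3 non-hematologic AE in cycle 1. Exceptions: untreated nausea/vomiting, treatable grade 3 diarrhea, grade 3 febrile neutropenia or infection, lab abnormalities resolving within 5 days, grade 3 tumor lysis syndrome.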
# [2] = tested on: Japanese patients with acute myeloid leukemia; assay: Adverse events graded by CTCAE version 3.0; assay type: in vivo, human; details: for Blood creatinine increased, all grades, patients / Decreased appetite, all grades, patients / Decreased appetite, grade 3, patients / Epistaxis, all grades, patients / Fatigue, all grades, patients / Febrile neutropenia, all grades, patients / Febrile neutropenia, grade 3, patients / Hyperuricemia, all grades, patients / Hypoalbuminemia, all grades, patients / Hypokalemia, all grades, patients / Hypokalemia, grade 3, patients / Infection, all grades, patients / Infection, grade 3, patients / Nausea, all grades, patients / Neutropenia, all grades, patients / Neutropenia, grade 4, patients / Pyrexia, all grades, patients / Sepsis, all grades, patients / Sepsis, grade 3, patients / Stomatitis, all grades, patients / Vomiting, all grades, patients / Rash, all grades, patients / Hypokalemia, grade 4, patients: irrespective of relationship
# In short: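 Adults with relapsed/refractory or untreated AML unfit for standard induction, ECOG ≤2. Test compound given as a 2-h IV drip infusion on days 1 and 15 of 28-day cycles, at 350, 400 or 450 mg per administration. AEs from all cycles graded by CTCAE v3.0 and tabulated per dose cohort by MedDRA system organ class, preferred term and grade, with drug causality assigned. Safety cut-off 6 June 2014.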
# [3] = tested on: PLK2; details: compared with PLK1; cited from earlier work
# [4] = 450 mg, day 29 (cycle 2, day 1)
# [5] = all cohorts (N = 19), all grades
# [6] = all cohorts (N = 19), all treatment cycles
smiles,measurement,setting,value
CC[C@@H]1C(=O)N(C)c2cnc(Nc3ccc(C(=O)N[C@H]4CC[C@H](N5CCN(CC6CC6)CC5)CC4)cc3OC)nc2N1C(C)C [Volasertib],DLT in cycle 1,[1]; 350 mg cohort,No DLT were reported
same,DLT in cycle 1,[1]; 400 mg cohort,No DLT were reported
same,Patients with DLT in cycle 1,"[1]; 450 mg cohort 3, 6 evaluable patients",1
same,DLT observed (type),"[1]; 450 mg cohort 3, cycle 1",grade 4 abnormal liver function test; also recorded: reversible grade 4 liver function test abnormality
same,Day on which the patient was considered recovered from the DLT,"[1]; 450 mg, reduced to 400 mg in cycle 2",38 days
same,Total bilirubin in the patient with DLT,"[1]; 450 mg, day 9 of cycle 1, reference 0.3–1.2 mg/dL",1.1 mg/dL
same,ALT in the patient with DLT,"[1]; 450 mg, day 9 of cycle 1, reference 6–30 IU/L",116 IU/L
same,AST in the patient with DLT,"[1]; 450 mg, day 9 of cycle 1, reference 13–33 IU/L",131 IU/L
same,ALT in the patient with DLT,"[1]; 450 mg, day 11 of cycle 1",711 IU/L
same,AST in the patient with DLT,"[1]; 450 mg, day 11 of cycle 1",764 IU/L
same,Total bilirubin in the patient with DLT,"[1]; 450 mg, day 11 of cycle 1",2.6 mg/dL
same,ALT in the patient with DLT,"[1]; 450 mg, day 16",450 IU/L
same,AST in the patient with DLT,"[1]; 450 mg, day 16",156 IU/L
same,Total bilirubin in the patient with DLT,"[1]; 450 mg, day 16",3.8 mg/dL
same,ALT in the patient with DLT,[1]; [4],38 IU/L
same,AST in the patient with DLT,[1]; [4],15 IU/L
same,Total bilirubin in the patient with DLT,[1]; [4],1.0 mg/dL
same,Maximum tolerated dose (MTD),[1]; intravenous 2-h infusion on days 1 and 15 of 28-day cycles,450 mg
same,"Blood creatinine increased, all grades, patients",[2]; 350 mg (n = 7),1 n
same,"Decreased appetite, all grades, patients",[2]; 350 mg (n = 7),5 n
same,"Decreased appetite, grade 3, patients",[2]; 350 mg (n = 7),1 n
same,"Epistaxis, all grades, patients",[2]; 350 mg (n = 7),1 n
same,"Fatigue, all grades, patients",[2]; 350 mg (n = 7),1 n
same,"Febrile neutropenia, all grades, patients",[2]; 350 mg (n = 7),5 n
same,"Febrile neutropenia, grade 3, patients",[2]; 350 mg (n = 7),5 n
same,"Hyperuricemia, all grades, patients",[2]; 350 mg (n = 7),3 n
same,"Hypoalbuminemia, all grades, patients",[2]; 350 mg (n = 7),2 n
same,"Hypokalemia, all grades, patients",[2]; 350 mg (n = 7),3 n
same,"Hypokalemia, grade 3, patients",[2]; 350 mg (n = 7),1 n
same,"Infection, all grades, patients",[2]; 350 mg (n = 7),2 n
same,"Infection, grade 3, patients",[2]; 350 mg (n = 7),2 n
same,"Nausea, all grades, patients",[2]; 350 mg (n = 7),1 n
same,"Neutropenia, all grades, patients",[2]; 350 mg (n = 7),1 n
same,"Neutropenia, grade 4, patients",[2]; 350 mg (n = 7),1 n
same,"Pyrexia, all grades, patients",[2]; 350 mg (n = 7),2 n
same,"Sepsis, all grades, patients",[2]; 350 mg (n = 7),2 n
same,"Sepsis, grade 3, patients",[2]; 350 mg (n = 7),2 n
same,"Stomatitis, all grades, patients",[2]; 350 mg (n = 7),2 n
same,"Vomiting, all grades, patients",[2]; 350 mg (n = 7),1 n
same,Patients reporting grade 4 AE,"[2]; 350 mg cohort 1, neutropenia and thrombocytopenia",one of seven patients
same,"Blood creatinine increased, all grades, patients",[2]; 400 mg (n = 4),2 n
same,"Decreased appetite, all grades, patients",[2]; 400 mg (n = 4),1 n
same,"Epistaxis, all grades, patients",[2]; 400 mg (n = 4),2 n
same,"Fatigue, all grades, patients",[2]; 400 mg (n = 4),3 n
same,"Febrile neutropenia, all grades, patients",[2]; 400 mg (n = 4),3 n
same,"Febrile neutropenia, grade 3, patients",[2]; 400 mg (n = 4),3 n
same,"Nausea, all grades, patients",[2]; 400 mg (n = 4),2 n
same,"Neutropenia, all grades, patients",[2]; 400 mg (n = 4),1 n
same,"Neutropenia, grade 4, patients",[2]; 400 mg (n = 4),1 n
same,"Rash, all grades, patients",[2]; 400 mg (n = 4),4 n
same,"Sepsis, all grades, patients",[2]; 400 mg (n = 4),1 n
same,"Sepsis, grade 3, patients",[2]; 400 mg (n = 4),1 n
same,"Stomatitis, all grades, patients",[2]; 400 mg (n = 4),1 n
same,"Vomiting, all grades, patients",[2]; 400 mg (n = 4),1 n
same,Patients reporting grade 4 AE,"[2]; 400 mg cohort 2, neutropenia and thrombocytopenia",two of four patients
same,"Decreased appetite, all grades, patients",[2]; 450 mg (n = 8),2 n
same,"Decreased appetite, grade 3, patients",[2]; 450 mg (n = 8),2 n
same,"Epistaxis, all grades, patients",[2]; 450 mg (n = 8),2 n
same,"Fatigue, all grades, patients",[2]; 450 mg (n = 8),1 n
same,"Febrile neutropenia, all grades, patients",[2]; 450 mg (n = 8),7 n
same,"Febrile neutropenia, grade 3, patients",[2]; 450 mg (n = 8),6 n
same,"Hypoalbuminemia, all grades, patients",[2]; 450 mg (n = 8),1 n
same,"Hypokalemia, all grades, patients",[2]; 450 mg (n = 8),2 n
same,"Hypokalemia, grade 4, patients",[2]; 450 mg (n = 8),1 n
same,"Infection, all grades, patients",[2]; 450 mg (n = 8),1 n
same,"Nausea, all grades, patients",[2]; 450 mg (n = 8),4 n
same,"Neutropenia, all grades, patients",[2]; 450 mg (n = 8),1 n
same,"Neutropenia, grade 4, patients",[2]; 450 mg (n = 8),1 n
same,"Pyrexia, all grades, patients",[2]; 450 mg (n = 8),2 n
same,"Rash, all grades, patients",[2]; 450 mg (n = 8),3 n
same,"Sepsis, all grades, patients",[2]; 450 mg (n = 8),2 n
same,"Sepsis, grade 3, patients",[2]; 450 mg (n = 8),2 n
same,"Stomatitis, all grades, patients",[2]; 450 mg (n = 8),2 n
same,"Vomiting, all grades, patients",[2]; 450 mg (n = 8),2 n
same,Patients reporting grade 4 AE,"[2]; 450 mg cohort 3, neutropenia, hypokalemia and abnormal liver function test",three of eight patients
same,"Blood creatinine increased, all grades, patients",[2]; Total (N = 19),3 n
same,"Decreased appetite, all grades, patients",[2]; Total (N = 19),8 n
same,"Decreased appetite, grade 3, patients",[2]; Total (N = 19),3 n
same,"Epistaxis, all grades, patients",[2]; Total (N = 19),5 n
same,"Fatigue, all grades, patients",[2]; Total (N = 19),5 n
same,"Febrile neutropenia, all grades, patients",[2]; Total (N = 19),15 n
same,"Febrile neutropenia, grade 3, patients",[2]; Total (N = 19),14 n
same,"Hyperuricemia, all grades, patients",[2]; Total (N = 19),3 n
same,"Hypoalbuminemia, all grades, patients",[2]; Total (N = 19),3 n
same,"Hypokalemia, all grades, patients",[2]; Total (N = 19),5 n
same,"Hypokalemia, grade 3, patients",[2]; Total (N = 19),1 n
same,"Hypokalemia, grade 4, patients",[2]; Total (N = 19),1 n
same,"Infection, all grades, patients",[2]; Total (N = 19),3 n
same,"Infection, grade 3, patients",[2]; Total (N = 19),2 n
same,"Nausea, all grades, patients",[2]; Total (N = 19),7 n
same,"Neutropenia, all grades, patients",[2]; Total (N = 19),3 n
same,"Neutropenia, grade 4, patients",[2]; Total (N = 19),3 n
same,"Pyrexia, all grades, patients",[2]; Total (N = 19),4 n
same,"Rash, all grades, patients",[2]; Total (N = 19),7 n
same,"Sepsis, all grades, patients",[2]; Total (N = 19),5 n
same,"Sepsis, grade 3, patients",[2]; Total (N = 19),5 n
same,"Stomatitis, all grades, patients",[2]; Total (N = 19),5 n
same,"Vomiting, all grades, patients",[2]; Total (N = 19),4 n
same,"Decreased appetite, frequency",[2]; [5],42.1%
same,"Epistaxis, frequency",[2]; [5],26.3%
same,"Fatigue, frequency",[2]; [5],26.3%
same,"Febrile neutropenia, frequency",[2]; [5],78.9%
same,"Hypokalemia, frequency",[2]; [5],26.3%
same,"Nausea, frequency",[2]; [5],36.8%
same,"Pyrexia, frequency",[2]; [5],21.1%
same,"Rash, frequency",[2]; [5],36.8%
same,"Sepsis, frequency",[2]; [5],26.3%
same,"Stomatitis, frequency",[2]; [5],26.3%
same,"Vomiting, frequency",[2]; [5],21.1%
same,Patients reporting CTCAE of grade ≥3,[2]; [6],94.7%
same,Patients reporting at least one AE irrespective of cause,[2]; [6],19 patients
same,Patients reporting at least one drug-related AE,[2]; [6],19 patients
same,Inhibition of PLK2,[3],to a lesser extent
